According to ChEMBL document CHEMBL1151960, “(Nitrooxyacyloxy)methyl esters of aspirin as novel nitric oxide releasing aspirins” (J Med Chem, 2009):

Columns and labels:
Aorta [1] = assay: Vasodilatory activity in Wistar rat endothelium-denuded thoracic aortic ring assessed as inhibition of phenylephrine-induced contraction […]; type: functional, tissue-based
In short: (§1)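 Endothelium-denuded rat aorta strips are precontracted with phenylephrine. At the plateau, cumulative concentrations of test agent in DMSO are added. Relaxation is recorded isometrically and reported as EC50 ± SEM (μM). In a separate series, 1 μM ODQ is added 5 min before contraction, giving at least 30 min of preincubation before the vasodilator. At least five experiments.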

Aorta [2] = assay: Vasodilatory activity in Wistar rat endothelium-denuded thoracic aortic ring assessed as inhibition of phenylephrine-induced contraction at 100 uM preincubated for 30 mins before phenylephrine addition in presence of 1 uM 1H-[1,2,4]oxadiazolo[4,3-a]quinoxalin-1-one; type: functional; design: scale not given: the % may be the effect or the level left
[3] = Chemical stability in acidic medium at pH 1 assessed as unchanged drug level at 0.5 mM after 3 hrs by RP-HPLC analysis; type: physicochemical; conditions: read-out: Stability
In short: (§2)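 A 0.5 mM acetonitrile solution (2 mL) is diluted to 10 mL with HCl (pH 1.0) or 50 mM phosphate buffer (pH 7.4) and held at 37 ± 0.5 °C. Aliquots are taken over time for RP-HPLC (C18 column, acetonitrile/water gradient with 0.1% TFA). Performed in triplicate.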

Serum = assay: Metabolic stability in human serum assessed as maximal amount of aspirin released at 250 uM by RP-HPLC analysis; type: ADME, cell-free
[4] = (§3) Antiaggregatory activity in human platelet rich plasma assessed as inhibition of collagen-induced platelet aggregation preincubated 10 mins before collagen challenge; type: functional
In short: (§4)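 Platelet-rich plasma from citrated blood spun at 210g for 20 min. Compound in 0.5% DMSO vehicle preincubated 10 min, then submaximal collagen (0.8–1.5 μg/mL). Light-transmission aggregometry with stirring at 1000 rpm, 37 °C, recorded for 10 min. Read-out is % inhibition versus vehicle control; IC50 by nonlinear regression, else % inhibition at 300 μM top concentration. At least five experiments.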

Platelet = assay: as §3; type: functional; in short: as §4
Aorta [5] = assay: Vasodilatory activity in Wistar rat endothelium-denuded thoracic aortic ring assessed as inhibition of phenylephrine-induced contraction at 30 uM preincubated for 30 mins before phenylephrine addition in presence of 1 uM 1H-[1,2,4]oxadiazolo[4,3-a]quinoxalin-1-one; type: functional; design: scale not given: the % may be the effect or the level left
[6] = Chemical stability in phosphate buffer at pH 7.4 assessed as unchanged drug level at 0.5 mM after 3 hrs by RP-HPLC analysis; type: physicochemical; conditions: read-out: Stability; in short: as §2
[7] = Metabolic stability in human serum assessed as half life at 250 uM by RP-HPLC analysis; type: ADME, cell-free
Aorta [8] = assay: Vasodilatory activity in Wistar rat endothelium-denuded thoracic aortic ring assessed as inhibition of phenylephrine-induced contraction preincubated for […] in presence of 1 uM 1H-[1,2,4]oxadiazolo[4,3-a]quinoxalin-1-one; type: functional, tissue-based; in short: as §1
[9] = Antiaggregatory activity in human platelet rich plasma assessed as inhibition of collagen-induced platelet aggregation at 300 uM preincubated 10 mins before collagen challenge; type: functional; in short: as §4

Structure (SMILES)	Activity (Aorta [1])	EC50 (Aorta [1]) [µM]	Activity (Aorta [2]) [%]	remaining at 3 h, 500 µM [3] [%]	Activity (Serum) [%]	IC50 [4] [µM]	Activity (Platelet)	Activity (Aorta [5]) [%]	remaining at 3 h, 500 µM [6] [%]	half-life at 250 µM [7] [min]	EC50 (Aorta [8]) [µM]	inhibition at 300 µM [9] [%]
O=C(O)CCCCCO[N+](=O)[O-]	Dose-dependent effect	8.3	<50									
CC(=O)Oc1ccccc1C(=O)OCOC(=O)c1ccc(OCCCO[N+](=O)[O-])cc1	Dose-dependent effect	0.017		99	39.8	138	Dose-dependent effect	<50	99	3.4		
O=C(O)c1ccc(SCCCO[N+](=O)[O-])cc1	Dose-dependent effect	0.27									53	
O=C(O)c1ccc(S(=O)(=O)CCCO[N+](=O)[O-])cc1	Dose-dependent effect	20	<50									
CC(=O)Oc1ccccc1C(=O)OCOC(=O)c1ccc(SCC(CO[N+](=O)[O-])O[N+](=O)[O-])cc1 (stereo not drawn)	Dose-dependent effect	0.1		98	43	129	Dose-dependent effect	<50	98	4.6		
CC(=O)Oc1ccccc1C(=O)OC(C)OC(=O)c1ccc(SCCCO[N+](=O)[O-])cc1 (stereo not drawn)	Dose-dependent effect	0.14		98	29.4		Dose-dependent effect	<50	99	4.4		27
CC(=O)Oc1ccccc1C(=O)OCOC(=O)CCCCCO[N+](=O)[O-]	Dose-dependent effect	1.2		99	10.1		Dose-dependent effect	<50	99	< 1		17
O=C(O)c1ccccc1OCCCO[N+](=O)[O-]	Dose-dependent effect	20	<50									
CC(=O)Oc1ccccc1C(=O)OCOC(=O)c1ccc(OCC(CO[N+](=O)[O-])O[N+](=O)[O-])cc1 (stereo not drawn)	Dose-dependent effect	0.041		99	22.4	140	Dose-dependent effect	<50	99	5.4		
CC(=O)Oc1ccccc1C(=O)OCOC(=O)c1ccc([S+]([O-])CCCO[N+](=O)[O-])cc1 (stereo not drawn)	Dose-dependent effect	0.47		98	70.7	72	Dose-dependent effect	<50	90	< 1		
CC(=O)Oc1ccccc1C(=O)OCOC(=O)c1ccccc1OCCCO[N+](=O)[O-]	Dose-dependent effect	4		99	5	163	Dose-dependent effect	<50	98	< 1		
O=C(O)c1ccc([S+]([O-])CCCO[N+](=O)[O-])cc1 (stereo not drawn)	Dose-dependent effect	6	<50									
O=C(O)c1ccc(CCCO[N+](=O)[O-])cc1	Dose-dependent effect	0.51	<50									
O=C(O)c1ccc(CC(CO[N+](=O)[O-])O[N+](=O)[O-])cc1 (stereo not drawn)	Dose-dependent effect	0.33	<50									
O=C(O)CCCCCCO[N+](=O)[O-]	Dose-dependent effect	20	<50									
CC(=O)Oc1ccccc1C(=O)OCOC(=O)CCCC(CO[N+](=O)[O-])O[N+](=O)[O-] (stereo not drawn)	Dose-dependent effect	0.39		99	10.6		Dose-dependent effect	<50	99	< 1		8.6
O=C(O)c1cccc(OCCCO[N+](=O)[O-])c1	Dose-dependent effect	3.8	<50									
CC(=O)Oc1ccccc1C(=O)OCOC(=O)c1ccc(S(=O)(=O)CCCO[N+](=O)[O-])cc1	Dose-dependent effect	0.36		98	59.2	38	Dose-dependent effect	<50	70	< 1		
CC(=O)Oc1ccccc1C(=O)O [ASPIRIN]				90		54	Dose-dependent effect		90	63		
CC(=O)Oc1ccccc1C(=O)OCOC(=O)c1cccc(OCCCO[N+](=O)[O-])c1	Dose-dependent effect	0.14		99	48.3	100	Dose-dependent effect	<50	98	1.4		
CC(=O)Oc1ccccc1C(=O)OCOC(=O)c1ccc(CC(CO[N+](=O)[O-])O[N+](=O)[O-])cc1 (stereo not drawn)	Dose-dependent effect	0.052		99	34.2	97	Dose-dependent effect	<50	99	3.4		
O=C(O)c1ccc(OCCCO[N+](=O)[O-])cc1	Dose-dependent effect	0.62									66	
CC(=O)Oc1ccccc1C(=O)OCOC(=O)CCCCC(CO[N+](=O)[O-])O[N+](=O)[O-] (stereo not drawn)	Dose-dependent effect	0.52		99	9.8		Dose-dependent effect	<50	99	< 1		36
CC(=O)Oc1ccccc1C(=O)OCOC(=O)c1cccc(CO[N+](=O)[O-])n1	Dose-dependent effect	0.82		84	58	20	Dose-dependent effect	<50	60	< 1		
CC(=O)Oc1ccccc1C(=O)OCOC(=O)c1ccc(SCCCO[N+](=O)[O-])cc1	Dose-dependent effect	0.15		99	61.7	45	Dose-dependent effect	<50	99	2.4		
CC(=O)Oc1ccccc1C(=O)OCOC(=O)CCCCCCO[N+](=O)[O-]	Dose-dependent effect	1.6		99	17.6		Dose-dependent effect	<50	100	< 1		29
O=C(O)c1ccc(OCC(CO[N+](=O)[O-])O[N+](=O)[O-])cc1 (stereo not drawn)	Dose-dependent effect	0.28									67	
CC(=O)Oc1ccccc1C(=O)OCOC(=O)c1ccc(CCCO[N+](=O)[O-])cc1	Dose-dependent effect	0.075		98	65.2	41	Dose-dependent effect	<50	100	1.9		
O=C(O)c1cccc(CO[N+](=O)[O-])n1	Dose-dependent effect	12	<50									
O=C(O)c1ccc(SCC(CO[N+](=O)[O-])O[N+](=O)[O-])cc1 (stereo not drawn)	Dose-dependent effect	0.27									56	
